FXN GAA850 act: increases GAA850 frataxin promoter reporter activity; HEK293 lucGAA850 FXN promoter luciferase reporter, 24 h; percent of 10 µM SAHA response; activation, % at 6 µM; actives 0.56% (n = 360,000);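 active = activation above the average of all compounds screened plus 3 SD, cutoff fixed separately per campaign, cut at about 7.5% in these data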;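 note: 0% = DMSO wells and 100% = 10 µM SAHA wells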
T cell HTS: T cell immune modulation candidate; AID 2052; actives 0.068% (n = 330,000); 2C CD8+ T cell-vesicle binding, flow cytometry; active compounds read low; response (vesicle binding), % at 7 µM;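 active = response, share of CD8 T cells binding vesicles, and their 90th percentile fluorescence all below set limits, cut at about 80% in these data, passing the limit was not always enough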;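 note: values below 100% mean blocked vesicle binding to the CD8+ T cells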
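Material: 2C TCR transgenic mouse naive CD8+ T cells, MACS-purified. Also added: QL9-charged Drosophila Ld/ICAM-1/B7-1 vesicles. Timing: binding 1.5 h at 37 °C. Measured by: high-throughput flow cytometry with anti-B7-1 and anti-CD8 staining. Read-out: percent CD8+ FL2 mean versus row control. Controls: Unloaded micro-vesicles (low), QL9 vesicles with 0.7% DMSO (high).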
NR2E3 ag-1: NR2E3 (human) agonism; Q9Y5X4; GST-NR2E3/biotin-RetCOR TR-FRET, 1536-well; inhibition of corepressor binding, % at 4.78 µM; actives 0.12% (n = 320,000); AID 2300;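 active = percent inhibition above the cutoff of mean plus 3 SD of all tested compounds, set per screening campaign, cut at about 20% in these data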;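 note: 0% = DMSO wells and 100% = biotin wells as full block of FRET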
Target sequence (Q9Y5X4 whole entry, looked up): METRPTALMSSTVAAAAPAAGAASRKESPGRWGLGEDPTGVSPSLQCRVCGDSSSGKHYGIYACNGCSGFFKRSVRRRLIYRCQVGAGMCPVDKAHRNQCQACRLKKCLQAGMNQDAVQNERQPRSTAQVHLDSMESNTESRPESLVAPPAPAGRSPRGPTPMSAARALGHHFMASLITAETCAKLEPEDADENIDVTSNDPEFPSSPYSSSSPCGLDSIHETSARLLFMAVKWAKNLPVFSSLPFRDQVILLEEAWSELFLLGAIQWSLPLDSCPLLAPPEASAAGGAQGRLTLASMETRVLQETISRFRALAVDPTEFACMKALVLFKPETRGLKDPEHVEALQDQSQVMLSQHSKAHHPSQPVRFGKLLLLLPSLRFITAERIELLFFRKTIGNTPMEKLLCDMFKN
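Test system: GST-NR2E3 and biotin-RetCOR proteins | Quantity: 1.35 nM GST-tagged NR2E3 final | Medium: Tris pH 7.5 | Also added: 7 nM biotin-RetCOR | Dosing: Compound at 4.8 µM, single dose | Timing: 5 h at 4 °C | Detection: Time-resolved FRET | Read-out basis: Percent inhibition | Benchmarks: Biotin wells as high control, 0.6% DMSO wells as low control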
NR2E3 ag-2: agonists of human NR2E3 nuclear receptor | AID 602229 | Q9Y5X4 | inhibition of corepressor binding, % at 3.98 µM | CHO-S Gal4-NCOR/VP16-NR2E3 two-hybrid, luciferase | actives 0.35% (n = 360,000);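 active = inhibition above the mean of all tested compounds plus 3 SD, cut at about 70% in these data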;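 note: 0% = DMSO with NR2E3 transfected cells and 100% = cells lacking NR2E3 construct; higher means lower luciferase signal from less NR2E3 corepressor binding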
Myeloid diff 2: compounds promoting myeloid differentiation; calls only at 10 µM; actives 1% (n = 360,000); AID 624256; ER-HoxA9 myeloid progenitors, lysozyme-GFP differentiation, flow cytometry;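 active = normalized GFP-positive differentiation at or above the plate's own cutoff, the solvent-only control mean plus 3 SD; inconclusive = no clear call, values can overlap the other calls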;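 note: cells exposed to compound for four days before flow analysis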
GAA30 FXN cntr: GAA30 FXN promoter activation counter-screen; actives 66% (n = 1,900); shares compounds with FXN GAA850 act; HEK293 lucGAA30 FXN promoter luciferase, 24 h; DMSO = 0%, 5 µM ipriflavone = 100%; activation, % at 6 µM;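 active = mean activation above the mean of solvent-only control wells plus 3 SD, cut at about 22% in these data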;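 note: counterscreen of GAA850 promoter hits where activity marks nonselective or luminescence artifacts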
FXN GAA850 conf: GAA850 FXN promoter activation confirmation; shares compounds with FXN GAA850 act; HEK293 lucGAA850 FXN promoter luciferase reporter, 24 h; 100% = activation by SAHA; activation, % at 6 µM; actives 86% (n = 1,900);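 active = mean activation above a set limit taken from the primary screen, cut at about 8% in these data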;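 note: 0% = DMSO wells and 100% = 10 µM SAHA wells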
* hit, by the source's call; i = inactive; ? = inconclusive; nt = no result shown; + = active, no number. The list is not random: actives were taken first. Their share in the collection is about 2%.

SMILES	FXN GAA850 act	T cell HTS	NR2E3 ag-1	NR2E3 ag-2	Myeloid diff 2	GAA30 FXN cntr	FXN GAA850 conf
NC(=O)c1nsc(C(=O)N(CCc2ccccc2)C(C(=O)NC2CCCC2)c2ccco2)c1N (configuration not stated)	-1	225	-1	-12	i	nt	nt
COc1ccc(C(=O)C(=O)N2CCN(c3ccccc3F)CC2)cc1	nt	nt	nt	nt	i	nt	nt
CC1(C(=O)N2Cc3ccccc3C2)CCN1C(=O)C1(c2ccccc2)CC1 (configuration not stated)	-2	nt	nt	-1	i	nt	nt
c1ccc(OCCCn2nnc(-c3ccc(N4CCOCC4)cc3)n2)cc1	8.6*	i	3	-21	i	20	8.6*
Cc1ccc(-c2nc(NCc3cccnc3)c3ccccc3n2)cc1	7.7*	89	-2	-25	i	30*	13*
CC(C)OC(=O)CC(=O)CSc1nc(-c2ccc(F)cc2)cc(-c2ccccc2)c1C#N	2	232	1	-32	i	nt	nt
CSc1ccc(-c2nc(CSCC(=O)N3CCOCC3)c(C)o2)cc1	-1	513	-2	-32	i	nt	nt
CCOC(=O)C1(C)CCCN1C(=O)c1ccccc1OC (configuration not stated)	1	nt	nt	8	i	nt	nt
CC(C)(C)N1C(=O)[C@H]2[C@@H](c3ccc(Br)cc3)N3C(=O)N(c4cccc(Cl)c4)C(=O)[C@@]3(Cc3ccccc3)[C@H]2C1=O	12*	491	-1	-10	i	16	14*
COc1ccc(-c2csc(C(C)(O)c3cccc(F)c3)n2)cc1 (configuration not stated)	1	nt	nt	9	i	nt	nt
COc1ccc(CN2C(=O)CN(S(C)(=O)=O)CC2(C)C(=O)NCc2ccccc2)cc1OC (configuration not stated)	nt	nt	nt	nt	i	nt	nt
O=C(NCc1ccco1)c1cc(-c2ccccc2)on1	9.1*	504	-5	-114	i	105*	37*
O=c1oc2cc(O)ccc2s1	9.6*	384	6	-2	i	-4	16*
Cc1cc(C)nc(Nc2n[nH]c(-c3ccc(N)cc3)n2)n1	8.2*	987	-1	-87	i	93*	34*
CCOc1ccccc1C1NC(=O)CCC1[N+](=O)[O-] (configuration not stated)	3	441	0	2	i	nt	nt
O=C(COc1ccc(Cl)cc1)Nc1cccc(S(=O)(=O)NC2=NCCCCC2)c1	2	365	1	-4	i	nt	nt
CC[N+](C)(CC)CCOC(=O)C(O)(c1ccccc1)C1CCCCC1 (configuration not stated)	5	512	5	14	?	nt	nt
Cc1ccc(C(=O)Nc2ncc(Cc3ccc(SC(F)F)cc3)s2)cc1	7.6*	178	0	-52	?	-12	37*
COc1ccc(-c2nc3ccc(Br)cn3c2Cc2cccc(Cl)c2)cc1OC	nt	nt	nt	-27	i	nt	nt
COc1ccccc1NC(=O)C1C2C=CC(C2)C1C(=O)NCc1cccnc1 (configuration not stated)	1	245	-1	-5	i	nt	nt
CC[C@@H]1Cc2[nH][nH]c(=O)c2[C@H](CC(C)C)O1	nt	nt	nt	-16	i	nt	nt
CN(C(=O)c1cccc(COc2ccc(Cl)cc2Cl)c1)c1ccccc1	8.3*	630	0	-234	i	102*	39*
Clc1nc2ccccc2cc1/C=N/Nc1nc2ccccc2[nH]1	8.4*	193	4	-74	i	128*	44*
CCS(=O)(=O)c1ccc2c(c1)N(S(C)(=O)=O)CC(C(=O)NCc1ccccc1OC)O2 (configuration not stated)	-3	152	5	6	i	nt	nt
Cc1n[nH]c(C)c1S(=O)(=O)N(CC(=O)NC1CCCC1)c1ccc(C(C)C)cc1	8.2*	213	0	3	i	21	9.5*
SMILES	FXN GAA850 act	T cell HTS	NR2E3 ag-1	NR2E3 ag-2	Myeloid diff 2	GAA30 FXN cntr	FXN GAA850 conf
O=C(NCCc1c[nH]c2ccccc12)c1c(Cl)nc2sccn12	7.7*	252	2	-24	i	46*	23*
O=C(CSc1n[nH]c(-c2cccnc2)n1)Nc1ccccc1C(F)(F)F	-3	281	4	2	i	nt	nt
O=C(O)c1cccc(N/N=C/c2sc(N3CCOCC3)nc2-c2ccccc2)c1	11*	237	-4	-126	i	133*	39*
OC[C@H]1O[C@@H](n2cnc3c(Nc4ccccc4)ncnc32)[C@H](O)[C@@H]1O	6	588	5	-14	i	nt	nt
O=C(CS(=O)(=O)c1ccccc1)N1CCc2ccccc21	8.5*	220	2	-91	i	99*	30*
O=C(CCC(=O)c1ccc(F)cc1)NC1CCCN(Cc2ccccc2F)C1 (configuration not stated)	2	268	1	10	i	nt	nt
CCCc1nnc2n1N=C(c1ccc(OC)c(OC)c1)CS2	12*	152	-4	1	i	35*	13*
CC(C)(C)N1C(=O)[C@H]2[C@@H](c3ccc(Br)cc3)N3C(=O)N(c4cccc(F)c4)C(=O)[C@@]3(C)[C@H]2C1=O	8.8*	263	1	8	i	34*	18*
Cc1c(N)cc2c(c1N)C(C)(C)CC2(C)C	2	nt	nt	4	i	nt	nt
COc1ccc(Cc2nnc(NC(=O)C3CCCO3)s2)cc1 (configuration not stated)	1	256	-5	-18	i	nt	nt
CC[C@@]12C(=O)N(c3cccc(Br)c3)C(=O)N1[C@H](c1ccc(OC)cc1)[C@@H]1C(=O)N(C(C)(C)C)C(=O)[C@@H]12	11*	628	1	-12	i	39*	9.2*
CCC1=[N+](CC(=O)c2ccc(C)cc2)CCn2cccc21	2	913	1	-33	i	nt	nt
O=c1nc(N/N=C/c2c[nH]c3ccccc23)cn[nH]1	7.8*	247	-1	-112	i	103*	24*
CN[C@H]1C[C@H]2c3cc(-c4ccccc4)ccc3CCN2C(=O)[C@H]1[C@H](C)O	-1	nt	nt	-2	i	nt	nt
COC(=O)c1cccc(CC2(C)C(=O)Nc3cc(-c4ccccc4Cl)ccc32)c1 (configuration not stated)	17*	nt	nt	-100	i	58*	31*
N#Cc1cccc(NC(=O)c2cc(C3CCCCN3C(=O)c3cccs3)on2)c1 (configuration not stated)	1	nt	nt	4	i	nt	nt
Cc1cc(Cl)ccc1OCCCC(=O)N1CCCCC1	8.6*	206	2	-96	i	79*	31*
COC(=O)c1cccc(CN2C(=O)C(C)Sc3cc(Cl)ccc32)c1 (configuration not stated)	4	nt	nt	-139	i	nt	nt
COC(=O)[C@]1(C)N[C@H](CN(C)C(=O)Nc2ccc(C)cc2)[C@@H]2C(=O)N(Cc3ccccc3)C(=O)[C@@H]21	12*	194	nt	-6	i	25*	7

Assay outcomes as filed in PubChem.
